The source made the active and inactive calls.
Tests used:
[1] = test system: Mus musculus; experiment: Ability to antagonise intraperitoneal dose; inactive (<10% antagonism) at 30 mg/kg is represented as I-30.; type: functional, organism-based; set-up: dose 30 mg/kg
How it was run: (§1)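 Nonfasted male Swiss Webster mice, 18–24 g, ten per dose level and in saline controls. Test compound given ip 30 min before tetrabenazine 32 mg/kg ip; dose expressed as free base. Motor activity and ptosis scored. Control response ≤90% corrected by Abbott's formula.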

[2] = test system: Mus musculus; experiment: Ability to antagonise intraperitoneal dose; inactive (<10% antagonism) at 30 mgjkg is represented as I-30.; type: functional, organism-based; how it was run: as §1
[3] = species: Mus musculus; experiment: Gross behavioral effects ascertained in mice; W indicates weak stimulant or depressant activity of little significance.; type: functional, organism-based
How it was run: (§2)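 Male Swiss Webster mice, 18–24 g, three per dose, given ip doses of 1, 3, 10, 30, 100 and 300 mg/kg. Observed for gross behavior and held for 4 days. Scored as weak (W), stimulant (S), depressant (D) or convulsant (C).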

[4] = biological target: Sodium-dependent dopamine transporter (Rattus norvegicus) (UniProt P23977); experiment: Ability to inhibit the uptake of [3H]dopamine (DA) 0.1 uM concentration at rat brain synaptosomes; type: functional, subcellular
How it was run: (§3)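 Male Wistar rat brain synaptosomes (P2 fraction): hypothalamus for NE, striatum for DA, cerebral cortex for 5-HT. Buffer is Tris- or HEPES-buffered salt medium with glucose, ascorbate and nialamide, pH 7.4 at 37 °C. Preincubated 10 min at 37 °C with compound. Uptake started with [3H]NE 100–300 nM, [3H]DA 50–300 nM or [3H]5-HT 100–200 nM, incubated 3 min (DA) or 6–10 min (NE, 5-HT). Blanks held on ice. Filtered, counted by scintillation.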

[5] = biological target: Norepinephrine transporter (Rattus norvegicus) (UniProt Q9WTR4); experiment: Ability to inhibit the uptake of [3H]norepinephrine (NE) 0.1 uM concentration at rat brain synaptosomes; type: functional, subcellular; how it was run: as §3
[6] = biological target: Sodium-dependent serotonin transporter (Rattus norvegicus) (UniProt P31652); experiment: Ability to inhibit the uptake of [3H]- serotonin(5-HT) 0.1 uM concentration at rat brain synaptosomes; type: functional, subcellular; how it was run: as §3
[7] = biological target: Serotonin 2 (5-HT2) receptor (Rattus norvegicus, UniProt P30994+P08909+P14842); experiment: Binding affinity towards 5-hydroxytryptamine 2 receptor; type: protein assay
[8] = species: Mus musculus; experiment: Antagonism of tetrabenazine (TBZ)-induced depression in mice measured for ptosis; type: functional; conditions: Mus musculus; read-out: ED50; how it was run: as §1
[9] = species: Mus musculus; experiment: Antagonism of tetrabenazine (TBZ)-induced depression measured in mice by motor activity; type: functional; conditions: Mus musculus; read-out: ED50; how it was run: as §1
[10] = species: Mus musculus; experiment: Gross behavioral effects ascertained in mice; S indicates significant stimulant properties.; type: functional, organism-based; how it was run: as §2
[11] = biological target: Sodium-dependent dopamine transporter (Rattus norvegicus, UniProt P23977); experiment: Inhibition of the uptake of tritiated dopamine (DA) in rat synaptosomes; type: subcellular, Brain
[12] = biological target: Norepinephrine transporter (Rattus norvegicus, UniProt Q9WTR4); experiment: Inhibition of uptake of tritiated norepinephrine (NE) in rat synaptosomes; type: subcellular, Brain
[13] = species: Rattus norvegicus; experiment: Ability to inhibit the uptake of tritiated norepinephrine (NE) at 0.1 uM concentration; type: functional; how it was run: as §3
[14] = biological target: Sodium-dependent serotonin transporter (Rattus norvegicus) (UniProt P31652); experiment: Inhibition of tritiated serotonin(5-HT) uptake at 0.1 uM concentration; type: functional; how it was run: as §3
[15] = biological target: Sodium-dependent dopamine transporter (Rattus norvegicus) (UniProt P23977); experiment: Inhibition of tritiated dopamine (DA) uptake at 0.1 uM concentration; type: functional; how it was run: as §3
[16] = biological target: D(2) dopamine receptor (Rattus norvegicus) (UniProt P61169); experiment: Binding affinity towards dopamine receptor D2 at 1.0 uM concentration
How it was run: (§4)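 Rat brain crude synaptic membranes in 20 mM NaHEPES pH 7.5. Ligands: α1 cortex […] 0.4 nM, nonspecific with (-)-NE 100 μM, 30 min at 25 °C. […] D2 striatum [3H]spiperone 0.05 nM with (+)-butaclamol 1 μM, 45 min at 37 °C. S1 cortex [3H]5-HT 1 nM plus glutathione and MgCl2, with 5-HT 10 μM, 20 min at 37 °C. […] Samples filtered on GF/B and counted.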

[17] = biological target: Serotonin 1 (5-HT1) receptor (Rattus norvegicus) (UniProt P28564+P30940+P19327+P28565); experiment: Binding affinity towards serotonin S1 receptor at 1.0 uM; type: protein assay; how it was run: as §4
[18] = biological target: Muscarinic acetylcholine receptor (Rattus norvegicus) (UniProt P08482+P08483+P08485+P08911+P10980); experiment: Binding affinity towards Muscarinic acetylcholine receptor at 1.0 uM concentration; type: protein assay
[19] = biological target: Adrenergic receptor alpha-1 (Rattus norvegicus) (UniProt P15823+P23944+P43140); experiment: Binding affinity towards alpha-1 adrenergic receptor at 1.0 uM concentration; type: protein assay; how it was run: as §4
[20] = biological target: Adrenergic receptor alpha-2 (Rattus norvegicus) (UniProt P22086+P19328+P22909); experiment: Binding affinity towards alpha-2 adrenergic receptor at 1.0 uM concentration; type: protein assay

Sodium-dependent serotonin transporter (Rattus norvegicus), sequence (P31652 whole entry): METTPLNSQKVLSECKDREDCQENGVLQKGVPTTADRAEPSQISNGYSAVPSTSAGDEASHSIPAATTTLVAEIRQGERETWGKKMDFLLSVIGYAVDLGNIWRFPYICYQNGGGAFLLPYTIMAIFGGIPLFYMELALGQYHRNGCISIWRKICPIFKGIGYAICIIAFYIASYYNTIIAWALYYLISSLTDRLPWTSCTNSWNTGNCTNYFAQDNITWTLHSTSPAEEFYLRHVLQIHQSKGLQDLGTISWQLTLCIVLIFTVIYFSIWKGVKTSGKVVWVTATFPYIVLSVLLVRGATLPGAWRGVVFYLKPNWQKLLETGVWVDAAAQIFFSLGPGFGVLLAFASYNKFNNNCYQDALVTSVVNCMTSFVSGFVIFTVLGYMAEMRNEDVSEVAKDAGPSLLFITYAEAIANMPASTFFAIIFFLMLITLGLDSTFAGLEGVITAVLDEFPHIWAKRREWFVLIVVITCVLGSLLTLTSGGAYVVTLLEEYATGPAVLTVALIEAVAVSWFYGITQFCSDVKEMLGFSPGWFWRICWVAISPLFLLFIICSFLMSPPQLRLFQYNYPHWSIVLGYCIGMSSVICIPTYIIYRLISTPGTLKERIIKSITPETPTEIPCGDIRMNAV
D(2) dopamine receptor (Rattus norvegicus), sequence (P61169 whole entry): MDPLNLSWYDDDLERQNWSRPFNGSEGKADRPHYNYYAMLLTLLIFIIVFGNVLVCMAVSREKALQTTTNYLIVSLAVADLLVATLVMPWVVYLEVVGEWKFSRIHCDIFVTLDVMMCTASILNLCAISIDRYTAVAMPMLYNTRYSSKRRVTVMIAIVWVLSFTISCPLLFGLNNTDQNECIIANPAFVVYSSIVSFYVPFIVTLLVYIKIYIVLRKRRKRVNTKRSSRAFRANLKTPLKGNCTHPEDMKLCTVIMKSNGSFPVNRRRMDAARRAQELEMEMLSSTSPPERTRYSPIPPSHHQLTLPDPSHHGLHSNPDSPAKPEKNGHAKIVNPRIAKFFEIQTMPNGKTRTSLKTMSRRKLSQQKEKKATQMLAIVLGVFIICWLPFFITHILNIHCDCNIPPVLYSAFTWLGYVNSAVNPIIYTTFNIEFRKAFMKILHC
Norepinephrine transporter (Rattus norvegicus), sequence (Q9WTR4 as listed by the source): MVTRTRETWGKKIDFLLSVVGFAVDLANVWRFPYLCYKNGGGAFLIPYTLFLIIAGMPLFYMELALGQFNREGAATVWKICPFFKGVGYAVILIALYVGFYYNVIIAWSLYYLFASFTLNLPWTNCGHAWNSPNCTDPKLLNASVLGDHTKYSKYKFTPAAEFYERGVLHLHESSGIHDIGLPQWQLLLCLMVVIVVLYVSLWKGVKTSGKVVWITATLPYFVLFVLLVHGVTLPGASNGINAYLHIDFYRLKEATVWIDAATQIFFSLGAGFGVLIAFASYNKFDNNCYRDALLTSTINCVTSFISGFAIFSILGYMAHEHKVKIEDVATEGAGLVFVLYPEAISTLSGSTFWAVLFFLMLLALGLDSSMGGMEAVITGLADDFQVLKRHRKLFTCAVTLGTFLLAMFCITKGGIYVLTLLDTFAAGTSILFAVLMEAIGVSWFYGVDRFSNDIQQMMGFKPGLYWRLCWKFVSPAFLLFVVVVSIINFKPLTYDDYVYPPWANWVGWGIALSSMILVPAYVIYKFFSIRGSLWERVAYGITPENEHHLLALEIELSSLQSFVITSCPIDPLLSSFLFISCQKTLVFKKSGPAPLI
Norepinephrine transporter, sequence (Q9WTR4 whole entry): as the sequence (Q9WTR4 as listed by the source) above
Sodium-dependent dopamine transporter (Rattus norvegicus), sequence (P23977 whole entry): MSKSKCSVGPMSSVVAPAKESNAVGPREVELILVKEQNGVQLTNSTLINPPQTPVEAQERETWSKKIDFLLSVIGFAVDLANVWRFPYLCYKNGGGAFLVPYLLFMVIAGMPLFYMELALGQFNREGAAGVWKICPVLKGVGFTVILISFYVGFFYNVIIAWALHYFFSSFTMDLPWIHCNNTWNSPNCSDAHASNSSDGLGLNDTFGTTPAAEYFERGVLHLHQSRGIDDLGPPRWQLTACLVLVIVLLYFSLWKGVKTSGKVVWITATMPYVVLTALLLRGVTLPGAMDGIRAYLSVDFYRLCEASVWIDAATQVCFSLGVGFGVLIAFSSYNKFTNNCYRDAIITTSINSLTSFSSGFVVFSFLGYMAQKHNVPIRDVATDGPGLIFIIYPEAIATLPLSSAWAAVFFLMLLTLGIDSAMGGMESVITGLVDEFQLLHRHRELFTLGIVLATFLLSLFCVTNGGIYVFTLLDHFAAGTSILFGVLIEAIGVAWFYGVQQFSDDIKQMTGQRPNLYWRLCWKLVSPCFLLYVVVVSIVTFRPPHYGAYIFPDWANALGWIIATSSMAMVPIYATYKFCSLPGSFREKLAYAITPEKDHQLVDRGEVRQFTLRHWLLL
Sodium-dependent dopamine transporter, sequence (P23977 whole entry): as above

`C[C@@H]1[C@@H](c2ccccc2)c2ccccc2[C@@H]2CCCN12` was tested, and the ED50 [1] was “inactive”, the ED50 [2] was “inactive” and the behavior [3] was “Weak”. The inhibition [4] was 0%, the inhibition [5] was 4% and the inhibition [6] was 12%.
For `Br.Clc1cccc([C@@H]2CN3CCC[C@@H]3c3ccccc32)c1`, the Ki [7] was 49 nM, the ED50 [8] was < 1 mg/kg and the ED50 [9] was ~0.1 mg/kg. The behavior [10] was “Stimulant”, the Ki [11] was 2.5 nM and the Ki [12] was 0.45 nM.
`COc1ccc([C@@H]2CN3CCC[C@H]3c3ccccc32)cc1OC` was tested, and the ED50 [1] was “inactive”, the ED50 [8] was 29.4 mg/kg and the behavior [3] was “Weak”. It also gave an Inhibition [13] of 9%, an inhibition [14] of 27% and an inhibition [15] of 11%.
`c1ccc([C@@H]2CN3CCC[C@@H]3c3ccccc32)cc1` was tested, and the ED50 [1] was “inactive”, the ED50 [2] was “inactive” and the behavior [3] was “Partial stimulant”. For the same compound, the inhibition [4] was 6%, the inhibition [5] was 4% and the inhibition [6] was 16%.
In the case of `CNCCC(Oc1ccc(C(F)(F)F)cc1)c1ccccc1` (centres undefined), the inhibition [16] is reported as 12% and the inhibition [17] is reported as 13%.
`Br.COc1ccc([C@@H]2CN3CCC[C@@H]3c3ccccc32)cc1OC` showed an inhibition [16] of -1%, an ED50 [8] of 0.13 mg/kg and an ED50 [9] of 2 mg/kg. The behavior [3] was “Partial stimulant”, the inhibition [18] was -1% and the Ki [11] was 71.9 nM. For the same compound, the Ki [12] was 3.4 nM, the inhibition [19] was 58% and the inhibition [20] was 15%.
`c1ccc(C[C@H]2CN3CCC[C@H]3c3ccccc32)cc1` was tested, and the ED50 [1] was “inactive”, the ED50 [2] was “inactive” and the inhibition [4] was 19%. The inhibition [5] was 69% and the inhibition [6] was 32%.
In the case of `c1ccc([C@@H]2CN3CCC[C@@H]3c3ccccc32)cc1` (stereo in doubt; (+)-7b), the inhibition [16] is reported as 40%, the behavior [10] is reported as “Stimulant” and the inhibition [20] is reported as 64%.
Work on `CSc1ccc([C@@H]2CN3CCC[C@@H]3c3ccccc32)cc1` (stereo in doubt; (+)-48b) yielded an inhibition [17] of 31%.
With `Br.CSc1ccc([C@@H]2CN3CCC[C@H]3c3ccccc32)cc1` the inhibition [16] was 28%, the ED50 [8] was 10.9 mg/kg and the ED50 [9] was > 75 mg/kg. For the same compound, the inhibition [18] was 0% and the inhibition [19] was 43%.
In the case of `Clc1ccc([C@@H]2CN3CCC[C@@H]3c3cc(Cl)ccc32)cc1`, the inhibition [16] is reported as 55%, the ED50 [8] is reported as ~4 mg/kg and the ED50 [9] is reported as 37.4 mg/kg. For the same compound, the behavior [3] was “Partial stimulant”, the inhibition [17] was 11% and the Ki [11] was 3.2 nM. It also gave a Ki [12] of 3.2 nM, an inhibition [19] of 20% and an inhibition [20] of 10%.
With `O=C(CCCN1CCC(O)(c2ccc(Cl)cc2)CC1)c1ccc(F)cc1` the inhibition [17] was 58%.

Source: ChEMBL document CHEMBL1123812, “Pyrroloisoquinoline antidepressants. 2. In-depth exploration of structure-activity relationships” (J Med Chem, 1987)
